# Results as given in ChEMBL document CHEMBL1134494, “2-Amino-6-arylsulfonylbenzonitriles as non-nucleoside reverse transcriptase inhibitors of HIV-1” (J Med Chem, 2001).
# System: HeLa
# Experiment: Antiviral activity against K103N/L100I mutant virus in the HeLa MAGI assay.
# Assay type: functional, cell-based, Homo sapiens
# Conditions: not given
# Summary of the method: (§1)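 Isogenic recombinant HIV-1 strains carrying the listed RT mutations were tested against the test compounds in HeLa MAGI indicator cells. Beta-galactosidase was quantified by activation of a chemiluminescent substrate 3 days after infection. IC50 was the concentration inhibiting 50% of the HIV-1-induced beta-galactosidase signal relative to untreated controls. It was determined for each recombinant virus.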
row,SMILES,IC50 [nM]
1,Cc1cc(Br)cc(S(=O)(=O)c2cccc(N)c2C#N)c1,16000
2,O=C1Nc2ccc(Cl)cc2[C@@](C#CC2CC2)(C(F)(F)F)O1 [EFAVIRENZ],1600
3,Cc1ccnc2c1NC(=O)c1cccnc1N2C1CC1 [NEVIRAPINE],10000

# System: HeLa
# Experiment: Antiviral activity against K103N/V108I mutant virus in the HeLa MAGI assay.
# Assay type: functional, cell-based, Homo sapiens
# Conditions: not given
# Summary of the method: as §1
row,SMILES,IC50 [nM]
1,Cc1cc(Br)cc(S(=O)(=O)c2cccc(N)c2C#N)c1,15000
2,O=C1Nc2ccc(Cl)cc2[C@@](C#CC2CC2)(C(F)(F)F)O1 [EFAVIRENZ],74
3,Cc1ccnc2c1NC(=O)c1cccnc1N2C1CC1 [NEVIRAPINE],21000

# System: HeLa
# Experiment: Antiviral activity against E138K mutant virus in the HeLa MAGI assay.
# Assay type: functional, cell-based, Homo sapiens
# Conditions: not given
# Summary of the method: as §1
row,SMILES,IC50 [nM]
1,Cc1cc(Br)cc(S(=O)(=O)c2cccc(N)c2C#N)c1,15
2,O=C1Nc2ccc(Cl)cc2[C@@](C#CC2CC2)(C(F)(F)F)O1 [EFAVIRENZ],0.8
3,Cc1ccnc2c1NC(=O)c1cccnc1N2C1CC1 [NEVIRAPINE],72

# System: Human immunodeficiency virus 1
# Experiment: Antiviral activity against HIV-1 infected human MT-4 cells.
# Assay type: functional, organism-based
# Conditions: Human immunodeficiency virus 1, MT4
# Summary of the method: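 HTLV-1-transformed MT4 cells were infected with HIV-1 strain 3B at 100× the amount giving a 50% drop in cell growth. They were cultured 5 days with a range of compound concentrations. IC50 is the concentration restoring 50% of infected-cell growth (cytopathic effect) relative to uninfected MT4 controls.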
row,SMILES,IC50 [nM]
1,Cc1ccc(Sc2cccc(N)c2C#N)cc1,115000
2,N#Cc1ccc(Sc2cccc(N)c2C#N)cc1,43800
3,N#Cc1c(N)cccc1[S+]([O-])c1ccccc1Br (configuration not stated),39200
4,Cc1cc(Br)cc(S(=O)(=O)c2cccc(N)c2C#N)c1,20

# System: MT4
# Experiment: Cell culture cytotoxicity against MT-4 cells.
# Assay type: functional, cell-based
# Conditions: Homo sapiens
# Summary of the method: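 MT4 cells were exposed to compound in parallel with the 5-day HIV-1 strain 3B cytopathic-effect assay. Compound-induced cytotoxicity is reported as the cell culture cytotoxicity IC50 (CCIC50).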
row,SMILES,IC50 [nM]
1,Cc1ccc(Sc2cccc(N)c2C#N)cc1,> 200000
2,N#Cc1ccc(Sc2cccc(N)c2C#N)cc1,> 200000
3,N#Cc1c(N)cccc1[S+]([O-])c1ccccc1Br (configuration not stated),168000
4,Cc1cc(Br)cc(S(=O)(=O)c2cccc(N)c2C#N)c1,133000

# System: HeLa
# Experiment: Antiviral activity against V108I/Y181C mutant virus in the HeLa MAGI assay.
# Assay type: functional, cell-based, Homo sapiens
# Conditions: not given
# Summary of the method: as §1
row,SMILES,IC50 [nM]
1,Cc1cc(Br)cc(S(=O)(=O)c2cccc(N)c2C#N)c1,18000
2,O=C1Nc2ccc(Cl)cc2[C@@](C#CC2CC2)(C(F)(F)F)O1 [EFAVIRENZ],3.3
3,Cc1ccnc2c1NC(=O)c1cccnc1N2C1CC1 [NEVIRAPINE],> 10000

# Biological target: Human immunodeficiency virus type 1 reverse transcriptase (Human immunodeficiency virus 1, UniProt Q72547)
# Experiment: Inhibitory activity against HIV-1 reverse transcriptase
# Conditions: not given
# Summary of the method: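 Recombinant HIV RT at 1 nM was combined with 40 nM Eu-chelate-labeled biotinylated DNA primer/RNA template and 100 nM Cy5-dUTP. Reactions were started with enzyme.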
row,SMILES,IC50 [nM]
1,Cc1ccc(Sc2cccc(N)c2C#N)cc1,5700
2,N#Cc1ccc(Sc2cccc(N)c2C#N)cc1,> 19000
3,N#Cc1c(N)cccc1[S+]([O-])c1ccccc1Br (configuration not stated),> 19000
4,Cc1cc(Br)cc(S(=O)(=O)c2cccc(N)c2C#N)c1,3

# System: HeLa
# Experiment: Antiviral activity against V108I mutant virus in the HeLa MAGI assay.
# Assay type: functional, cell-based, Homo sapiens
# Conditions: not given
# Summary of the method: as §1
row,SMILES,IC50 [nM]
1,Cc1cc(Br)cc(S(=O)(=O)c2cccc(N)c2C#N)c1,11
2,O=C1Nc2ccc(Cl)cc2[C@@](C#CC2CC2)(C(F)(F)F)O1 [EFAVIRENZ],1.4
3,Cc1ccnc2c1NC(=O)c1cccnc1N2C1CC1 [NEVIRAPINE],340

# System: HeLa
# Experiment: Antiviral activity against K103N/P225H mutant virus in the HeLa MAGI assay.
# Assay type: functional, cell-based, Homo sapiens
# Conditions: not given
# Summary of the method: as §1
row,SMILES,IC50 [nM]
1,Cc1cc(Br)cc(S(=O)(=O)c2cccc(N)c2C#N)c1,13000
2,O=C1Nc2ccc(Cl)cc2[C@@](C#CC2CC2)(C(F)(F)F)O1 [EFAVIRENZ],130
3,Cc1ccnc2c1NC(=O)c1cccnc1N2C1CC1 [NEVIRAPINE],10000

# System: HeLa
# Experiment: Antiviral activity against V106A mutant virus in the HeLa MAGI assay.
# Assay type: functional, cell-based, Homo sapiens
# Conditions: not given
# Summary of the method: as §1
row,SMILES,IC50 [nM]
1,Cc1cc(Br)cc(S(=O)(=O)c2cccc(N)c2C#N)c1,1.5
2,O=C1Nc2ccc(Cl)cc2[C@@](C#CC2CC2)(C(F)(F)F)O1 [EFAVIRENZ],1.5
3,Cc1ccnc2c1NC(=O)c1cccnc1N2C1CC1 [NEVIRAPINE],~10000

# System: HeLa
# Experiment: Antiviral activity against K103N/Y181C mutant virus in the HeLa MAGI assay.
# Assay type: functional, cell-based, Homo sapiens
# Conditions: not given
# Summary of the method: as §1
row,SMILES,IC50 [nM]
1,Cc1cc(Br)cc(S(=O)(=O)c2cccc(N)c2C#N)c1,> 50000
2,O=C1Nc2ccc(Cl)cc2[C@@](C#CC2CC2)(C(F)(F)F)O1 [EFAVIRENZ],42
3,Cc1ccnc2c1NC(=O)c1cccnc1N2C1CC1 [NEVIRAPINE],> 50000

# System: HeLa
# Experiment: Antiviral activity against V106A/Y181C mutant virus in the HeLa MAGI assay.
# Assay type: functional, cell-based, Homo sapiens
# Conditions: not given
# Summary of the method: as §1
row,SMILES,IC50 [nM]
1,Cc1cc(Br)cc(S(=O)(=O)c2cccc(N)c2C#N)c1,77
2,O=C1Nc2ccc(Cl)cc2[C@@](C#CC2CC2)(C(F)(F)F)O1 [EFAVIRENZ],3.3
3,Cc1ccnc2c1NC(=O)c1cccnc1N2C1CC1 [NEVIRAPINE],> 10000

# System: HeLa
# Experiment: Antiviral activity against K103N mutant virus in the HeLa MAGI assay.
# Assay type: functional, cell-based, Homo sapiens
# Conditions: not given
# Summary of the method: as §1
row,SMILES,IC50 [nM]
1,Cc1cc(Br)cc(S(=O)(=O)c2cccc(N)c2C#N)c1,970
2,O=C1Nc2ccc(Cl)cc2[C@@](C#CC2CC2)(C(F)(F)F)O1 [EFAVIRENZ],24
3,Cc1ccnc2c1NC(=O)c1cccnc1N2C1CC1 [NEVIRAPINE],7100

# System: HeLa
# Experiment: Antiviral activity against G190A mutant virus in the HeLa MAGI assay.
# Assay type: functional, cell-based, Homo sapiens
# Conditions: not given
# Summary of the method: as §1
row,SMILES,IC50 [nM]
1,Cc1cc(Br)cc(S(=O)(=O)c2cccc(N)c2C#N)c1,31
2,O=C1Nc2ccc(Cl)cc2[C@@](C#CC2CC2)(C(F)(F)F)O1 [EFAVIRENZ],6.4
3,Cc1ccnc2c1NC(=O)c1cccnc1N2C1CC1 [NEVIRAPINE],> 10000

# System: HeLa
# Experiment: Antiviral activity against Y181C mutant virus in the HeLa MAGI assay.
# Assay type: functional, cell-based, Homo sapiens
# Conditions: not given
# Summary of the method: as §1
row,SMILES,IC50 [nM]
1,Cc1cc(Br)cc(S(=O)(=O)c2cccc(N)c2C#N)c1,10000
2,O=C1Nc2ccc(Cl)cc2[C@@](C#CC2CC2)(C(F)(F)F)O1 [EFAVIRENZ],1.8
3,Cc1ccnc2c1NC(=O)c1cccnc1N2C1CC1 [NEVIRAPINE],> 10000

# System: HeLa
# Experiment: Antiviral activity against wild-type HIV-1 in the HeLa MAGI assay.
# Assay type: functional, cell-based
# Conditions: Homo sapiens
# Summary of the method: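 HeLa MAGI cells were infected with isogenic recombinant HIV-1. After 3 days, β-galactosidase was quantified by chemiluminescent substrate activation. IC50 is the concentration inhibiting 50% of the HIV-1-induced β-galactosidase signal relative to untreated controls.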
row,SMILES,IC50 [nM]
1,Cc1cc(Br)cc(S(=O)(=O)c2cccc(N)c2C#N)c1,9
2,O=C1Nc2ccc(Cl)cc2[C@@](C#CC2CC2)(C(F)(F)F)O1 [EFAVIRENZ],0.9
3,Cc1ccnc2c1NC(=O)c1cccnc1N2C1CC1 [NEVIRAPINE],89

# System: HeLa
# Experiment: Antiviral activity against Y188C mutant virus in the HeLa MAGI assay.
# Assay type: functional, cell-based, Homo sapiens
# Conditions: not given
# Summary of the method: as §1
row,SMILES,IC50 [nM]
1,Cc1cc(Br)cc(S(=O)(=O)c2cccc(N)c2C#N)c1,1700
2,O=C1Nc2ccc(Cl)cc2[C@@](C#CC2CC2)(C(F)(F)F)O1 [EFAVIRENZ],1.2
3,Cc1ccnc2c1NC(=O)c1cccnc1N2C1CC1 [NEVIRAPINE],2200

# System: HeLa
# Experiment: Antiviral activity against P236L mutant virus in the HeLa MAGI assay.
# Assay type: functional, cell-based, Homo sapiens
# Conditions: not given
# Summary of the method: as §1
row,SMILES,IC50 [nM]
1,Cc1cc(Br)cc(S(=O)(=O)c2cccc(N)c2C#N)c1,11
2,O=C1Nc2ccc(Cl)cc2[C@@](C#CC2CC2)(C(F)(F)F)O1 [EFAVIRENZ],0.5
3,Cc1ccnc2c1NC(=O)c1cccnc1N2C1CC1 [NEVIRAPINE],56
